The record followed here is ChEMBL document CHEMBL1141164, “Design and synthesis of a series of melamine-based nitroheterocycles with activity against Trypanosomatid parasites” (J Med Chem, 2005).

For test [1], the system named is Mus musculus. The experiment in a line: In vivo antitrypanosomal activity at a dose of 4*20 mg/kg, i.p., in mice infected with Trypanosoma brucei brucei STIB 795 strain; 4/4. Type of test: functional.
The test system of test [2] is Trypanosoma cruzi. The experiment in a line: In vitro inhibitory concentration against intracellular amastigotes of Trypanosoma cruzi in rat skeletal myoblasts incubated for 37 degree C for 4 days. Type of test: functional, organism-based. As to conditions: 96 h. Put shortly: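 L-6 myoblasts seeded at 2000 cells/well in RPMI 1640 with 10% FBS and 2 mM L-glutamine. After 24 h, 5000 T. cruzi Tulahuen C2C4 (LacZ) trypomastigotes added with serial drug dilution. Incubated 4 days at 37 °C in 5% CO2, then CPRG/Nonidet added.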

The subject of test [3] is Trypanosoma cruzi. Briefly: In vivo activity at a dose of 50 mg/kg, i.p., for 5 doses in mice infected with Trypanosoma cruzi, measured as survival days (control 13 days).
Test [4] deals with Mus musculus. Briefly: In vivo antitrypanosomal activity at a dose of 4*20 mg/kg, i.p., in mice infected with Trypanosoma brucei rhodesiense STIB 900 strain, measured as survival days (control 7 days). The test is classed as functional.
For test [5], the system named is Mus musculus. Briefly: In vivo antitrypanosomal activity at a dose of 4*20 mg/kg, i.p., in mice infected with Trypanosoma brucei brucei STIB 795 strain, measured as survival days (control 7 days). The test is classed as functional.
Test [6] deals with Leishmania donovani. Briefly: Inhibitory concentration in vitro against intracellular amastigotes of Leishmania donovani in mouse peritoneal macrophages incubated for 96 hr at 27 degree C.
The subject of the next test is L6. The experiment in a line: Concentration causing cytotoxicity to 50% of L-6 rat skeletal myoblasts. Type of test: functional, cell-based. The method, boiled down: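 L-6 rat skeletal myoblasts run in the same Alamar Blue assay as the trypanosome screen. Serial dilutions spanning 90 to 0.123 μg/mL, 72 h at 37 °C under 5% CO2, then Alamar Blue for a further 2–4 h. Fluorescence read at ex 536/em 588 nm and expressed as % of control to give IC50.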

Test [7] relates to Trypanosoma brucei. Briefly: Inhibitory concentration against RAD51-/- mutant Trypanosoma brucei.
Test [8] deals with Trypanosoma brucei brucei. Briefly: In vitro inhibitory concentration against blood stream Trypanosoma brucei brucei AT1 knockout mutant with a non functional P2 transporter incubated for 72 h at 37 degree C. Type of test: organism-based. The method, boiled down: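 Bloodstream T. b. brucei trypomastigotes, wild type or P2 transporter knockout (TbAT1-/-), were tested side by side. Viability was read by Alamar Blue fluorescence and IC50 values were determined.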

Test [9] deals with Trypanosoma brucei brucei. The experiment in a line: In vitro inhibitory concentration against blood stream Trypanosoma brucei brucei AT1 wild type incubated for 72 h at 37 degree C. Type of test: functional, organism-based. Put shortly: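 Wild-type T. b. brucei trypomastigotes, tested alongside the P2 knockout (TbAT1-/-). Alamar Blue viability assay used to derive IC50 values.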

Test [10] deals with Mus musculus. Briefly: In vivo antitrypanosomal activity at a dose of 4*20 mg/kg, i.p., in mice infected with Trypanosoma brucei rhodesiense STIB 900 strain; 2/4. The test is classed as functional.
In test [11] the test system is Trypanosoma cruzi. The experiment in a line: In vivo activity at a dose of 50 mg/kg, i.p., for 5 doses in mice infected with Trypanosoma cruzi, measured as survival days (control 13 days). As to conditions: ip, 312 h.
Test [12] deals with Trypanosoma brucei rhodesiense. The experiment in a line: Inhibitory concentration in vitro against blood stream Trypanosoma brucei rhodesiense incubated for 72 hr at 37 degree C. Type of test: functional, organism-based. Put shortly:
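T. b. rhodesiense STIB900 trypomastigotes, a 1982 human isolate from Tanzania, grown in minimum essential medium with 2-mercaptoethanol and 15% heat-inactivated horse serum. Drug dilutions 90 to 0.123 μg/mL, 72 h at 37 °C, 5% CO2.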

Test [13] deals with Trypanosoma brucei. The experiment in a line: Inhibitory concentration against wild-type (427) Trypanosoma brucei. The test is classed as functional, organism-based.
In test [14] the test system is Leishmania donovani. Briefly: Inhibitory concentration in vitro against intracellular amastigotes of Leishmania donovani in mouse peritoneal macrophages incubated for 96 hr at […]; tox is toxic to macrophages.
Test [15] has as its system Trypanosoma cruzi. Briefly: In vivo percent inhibition of compound at a dose of 50 mg/kg, i.p., for 5 doses in mice infected with Trypanosoma cruzi. The note with it: ip.
Test [16] concerns Mus musculus. Briefly: In vivo antitrypanosomal activity at a dose of 4*20 mg/kg, i.p., in mice infected with Trypanosoma brucei brucei STIB 795 strain; 0/4. The test is classed as functional.
Test [17] has as its system Trypanosoma cruzi. The experiment in a line: In vivo activity at a dose of 50 mg/kg, i.p., for 5 doses in mice infected with Trypanosoma cruzi, measured as survival days (control 13 days). As to conditions: route intraperitoneal.

Take `CNc1nc(N)nc(N/N=C/c2ccc([N+](=O)[O-])o2)n1`: the figures for the Cured/Infected in the test with Mus musculus [1] and in the test on Mus musculus [10] were 4 and 2, respectively. Moreover, the IC50 (as a rule, the concentration needed to halve the response being measured) is 390 nM in the test with Trypanosoma cruzi [2]; 750 nM in the test with Leishmania donovani [6]; 48900 nM in the test with L6; 70 nM in the test on Trypanosoma brucei [7]; 60 nM in test [8]; 130 nM in test [9]. The IC50 is 18 nM in [12], 80 nM in the test with Trypanosoma brucei [13] and 80 nM in the test with Trypanosoma brucei [13] (Trypanosoma brucei). The Survival is 13 days in the test with Trypanosoma cruzi [3], above 38.5 days in the test with Mus musculus [4] and above 60 days in the test on Mus musculus [5]. In the test on Trypanosoma cruzi [11], the inhibition in vivo (as a rule, the relative decrease from the control value, in per cent) at 50 mg/kg came out at 27.8%.
As for `CN(C)c1nc(N)nc(N/N=C/c2ccc([N+](=O)[O-])o2)n1`, the concentration for half-maximal inhibition (IC50) result in the test with Leishmania donovani [14] is “Toxic”; in the test with Trypanosoma cruzi [2] it was 290 nM; with L6, 110000 nM; in test [8] it was 3090 nM; in [9] it was 5360 nM; in [12], 53 nM. The Survival in the test on Mus musculus [5] stood at 18.3 days; in the test with Trypanosoma cruzi [17], 14 days. For the same molecule, at 50 mg/kg the inhibition in vivo in the test with Trypanosoma cruzi [15] was 45%. This molecule gave a Cured/Infected in the test with Mus musculus [16] of 0.
